Only a selection was taken, and hits are over-represented in it overall.
Biofilm kill mix: mixture kills Candida albicans biofilm cells | C. albicans biofilm persisters + clotrimazole, fluorescence viability; primary screen in compound mixtures of four per well | inhibition, % at 7.6 µM | actives 0.02% (n = 120,000) | AID 1242;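 active = inhibition above 30.3% in the primary screen of four-compound pools, then above 30% when the compound was retested; inconclusive = passed the primary limit but could not be retested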;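 note: compounds exposed to preformed 24 h biofilms for 48 h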
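Incubation: 24 h biofilm formation, then 48 h compound exposure, 37 °C | Material: C. albicans biofilms | Buffer or medium: RPMI/MOPS medium, pH 7.0 | Measured by: 2-h Alamar Blue fluorescence, 535/590 nm excitation/emission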
ROMK primary: human ROMK K+ channel modulation, primary screen | P48048 | actives 2% (n = 130,000) | Tet-inducible ROMK, thallium flux fluorescence; actives lie on both sides | B-score at 10 µM;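 active = signal ratio slope over the read window, or its plate-corrected B-score, at least 3 SD from the plate mean, either direction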;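 note: B-score of the F/F0 ratio slope over 7 to 12 s after thallium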
Target sequence (P48048 whole entry, looked up): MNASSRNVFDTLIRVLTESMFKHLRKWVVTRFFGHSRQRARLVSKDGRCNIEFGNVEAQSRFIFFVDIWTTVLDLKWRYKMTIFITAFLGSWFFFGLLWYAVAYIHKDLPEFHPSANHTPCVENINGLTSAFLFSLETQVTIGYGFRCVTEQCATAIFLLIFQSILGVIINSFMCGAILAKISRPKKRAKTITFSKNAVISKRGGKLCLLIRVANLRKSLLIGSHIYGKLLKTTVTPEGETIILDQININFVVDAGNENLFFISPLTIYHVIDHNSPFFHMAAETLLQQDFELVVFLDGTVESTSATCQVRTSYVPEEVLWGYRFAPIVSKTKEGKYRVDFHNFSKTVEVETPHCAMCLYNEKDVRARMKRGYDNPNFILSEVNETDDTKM
ROMK hit retest: confirmation of human ROMK potassium channel modulators | shares compounds with ROMK primary | ROMK thallium flux, fluorescence ratio; hits give low values | normalized thallium flux (F/F0 slope) at 10 µM | actives 54% (n = 3,000) | AID 1917;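 active = Flux at 10 µM at least 3 SD below or above vehicle control mean in one or both replicates; inconclusive = no clear call, values can overlap the other calls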
Hits are given with their value; n = inactive; u = inconclusive; x = no result given.

SMILES	Biofilm kill mix	ROMK primary	ROMK hit retest
CCCC(=O)NC(NC(=S)Nc1ccc(N=Nc2ccccc2)cc1)C(Cl)(Cl)Cl (stereo unspecified)	n	x	x
CCOC(=O)C1(Cc2cccc(OC)c2)CCCN(Cc2nccn2CC)C1 (stereo unspecified)	n	n	x
CCc1cccc(NC(=O)c2cc(OC)c(OC)c(OC)c2)c1	n	1.3	n
CC(=O)c1c(O)c2ccccc2n(C)c1=O	n	n	x
N#C/C(=C(/O)c1cc2ccccc2o1)c1nc2ccccc2s1	n	x	0.058
NC(=O)c1ccccc1NC(=S)NC(=O)CCc1ccccc1	n	n	x
CCOC(=O)NC(Nc1ccc(C)cn1)(C(F)(F)F)C(F)(F)F	x	n	x
O=C(Cc1ccc([N+](=O)[O-])cc1)NCc1ccc2c(c1)OCO2	n	x	x
CCC1Oc2ccc(C)cc2N(CC(=O)NCc2ccco2)C1=O (stereo unspecified)	n	n	x
N#Cc1sc2nc(-c3ccccc3)cc(C(F)(F)F)c2c1N	n	-4.43	0.0632
CCCCn1c(=N)n(CC(O)COc2ccc(C)cc2)c2ccccc21 (stereo unspecified)	x	-7.01	0.0484
Cc1ccc(S(=O)(=O)CNC(=S)c2ccc3ccccc3c2)cc1	x	n	x
CCn1c(C(=O)N2CCCC(C(=O)NCCCc3ccccc3)C2)cc2sccc21 (stereo unspecified)	n	x	x
COc1ccc(C2CC(c3ccc(F)cc3)n3nc(NC(=O)c4ccco4)nc3N2)cc1 (stereo unspecified)	n	x	x
CSC1=C(C#N)C(=O)NC(c2ccccc2O)S1 (stereo unspecified)	n	-4.16	0.0585
Cc1cc(=O)[nH]c(SCC(=O)Nc2nc3ccccc3s2)n1	n	n	x
COc1ccc2c(C#N)c3ccccn3c2c1	n	-3.1	0.045
Cc1c(N2C(=O)/C(=C\C3CC=CCC3)SC2=S)c(=O)n(-c2ccccc2)n1C (stereo unspecified)	n	-6.55	0.0378
Oc1ccc(Cl)cc1CNn1cnnc1	n	n	x
Cc1ccccc1OCCc1c(C)[nH]c(=S)[nH]c1=O	n	1.7	n
Cn1nc(C(F)(F)F)c(-c2ccc(F)cc2)c1NC(=O)c1cccnc1	n	n	x
COc1ccc(CC(=O)N2CCCc3ccccc32)cc1	x	x	n
Cc1snc(S(=O)(=O)/C(C#N)=N/Nc2ccc(C(F)(F)F)cc2)c1C#N	x	3.82	0.102
O=C(NC(=S)Nc1cccc2ncccc12)c1cccs1	n	n	x
COCCNC(=O)CSC1=N/C(=C/c2ccc(Cl)c(Cl)c2)C(=O)N1c1ccccc1F	n	x	n
SMILES	Biofilm kill mix	ROMK primary	ROMK hit retest
Cc1ccc(C(=O)NCC#N)cc1	n	n	x
CC(C)(C)NC(=O)COC(=O)c1snc(C(=O)NC2CCCCC2)c1N	x	-3.8	n
CN1C(=O)S/C(=C\c2ccccc2OCc2ccc(C(=O)O)cc2)C1=O	n	n	x
CCOC(=O)c1ccc(NC(=S)Nc2ccc3[nH]c(=O)[nH]c3c2)cc1	n	x	x
CCCS(=O)(=O)c1nnnn1-c1cccc(OC)c1	x	-8.41	0.0462
COc1ccc(C(=O)NCc2c(CC(C)C)oc(C)c2C(=O)O)cc1	x	x	n
Cc1ccc(C)c(-c2csc(NC(=O)c3cnccn3)n2)c1	n	n	x
O=C(Nc1cccc(S(=O)(=O)N2CCCCC2)c1)c1ccc([N+](=O)[O-])o1	n	n	x
COC(=O)/C=c1/s/c(=C(/C#N)C(=O)N2CCCCC2)n(-c2ccccc2)c1=O	n	-3.2	0.0566
CCOc1ccc(-n2c(C)cc(/C=N/N(C)C)c2C)cc1	n	n	x
Cc1ccc(S(=O)(=O)Nc2nc3ccccc3s2)cc1	x	n	x
CN(C)CCNC(=O)CNC(=S)N(CCCN1CCOCC1)Cc1cccs1	n	-8.47	n
CC(=O)c1cc(C#N)c(SCC(=O)O)nc1C	x	n	x
COC(=O)/C(=C\c1ccc(O)cc1)c1nc2ccccc2[nH]1	n	n	x
CCOC(=O)c1c(-c2ccccc2)csc1N1C(=O)Nc2ccccc2N1O	n	n	x
CC(=O)c1ccc(OCCCC(=O)Nc2cc(S(=O)(=O)N(C)C)ccc2C)cc1	n	n	x
CN(C)N1C(N)=C(C#N)C(c2cccnc2)C2=C1CCCC2=O (stereo unspecified)	n	n	x
COC(=O)c1sccc1NC(=O)CC1C(=O)NCCN1C(=O)Nc1ccccc1 (stereo unspecified)	n	n	x
COc1ccc(S(=O)(=O)N(C)CC(=O)NCCC2=CCCCC2)cc1	x	x	0.069
Cc1ccc(SC[C@H](CC(C)C)N2CCN(C)CCC2=O)cc1	n	x	x
O=S(=O)(Nc1nc2ccccc2s1)c1ccc(Br)s1	x	-3.18	0.0525
Cc1cc(F)ccc1NC(=O)c1cnccn1	n	n	x
O=C(CSc1c2c(nc3cc(Cl)ccc13)CCCC2)NCCN1CCOCC1	n	n	x
COc1ccc(C(C(=O)NCc2ccccc2)N(Cc2ccco2)C(=O)c2cnccn2)cc1 (stereo unspecified)	n	x	x
COc1cc(/C=C(/C#N)c2nc3ccccc3c(=O)[nH]2)ccc1O	n	n	x
SMILES	Biofilm kill mix	ROMK primary	ROMK hit retest
C/C(=N/NC(=O)CNc1ccc(Cl)cc1C)c1ccc(C)cc1	n	12	n
O=C(CSc1ccc2nnc(-c3ccc(F)cc3)n2n1)NCC1CCCO1 (stereo unspecified)	x	n	x
Cn1c(=O)c2c(nc(CO)n2C)n(C)c1=O	n	x	x
Cn1cnc2cc(NC(=O)c3ccc(Cl)cc3)ccc21	x	x	n
Cc1[nH]c(=S)[nH]c(=O)c1CCOc1ccccc1	x	n	x
CCOC(=O)C1=C(C)N(C)C(=S)NC1c1cccc(Cl)c1Cl (stereo unspecified)	n	n	x
CCNC(=S)N1CCc2ccccc2C1	n	n	x
COc1ccc(OCC(=O)N/N=C(\C)c2cccs2)cc1	n	x	x
COc1ccc(C(C)=O)cc1CN1CCCCC1	n	x	x
CCNC(=O)c1ccccc1NC(=O)c1cccc(S(=O)(=O)N2CCOCC2)c1	n	n	x
OC(COCc1ccc(Cl)cc1)CN1CCc2ccccc2C1 (stereo unspecified)	n	n	x
CCCSc1nnc(NC(=O)Nc2ccccc2OC)s1	n	x	x
Cc1c(/C=N/NC(=O)C(NC(=O)c2ccc3c(c2)OCO3)C(C)C)c2ccccc2n1C (stereo unspecified)	n	1.58	n
COc1ccc(/C=N/NC(=O)C(=O)NCC2CCCO2)cc1 (stereo unspecified)	n	n	x
Cc1c(NC(=O)/C(C#N)=C/C2CC=CCC2)c(=O)n(-c2ccccc2)n1C (stereo unspecified)	x	-4.97	0.0431
O=C(N/N=C/c1ccc[nH]1)c1ccc2c(c1)OCO2	n	n	x
O=C(COc1ccc(Oc2ccccc2)cc1)NCc1cn2ccccc2n1	n	2.9	n
Cc1ccccc1NC(=S)N(CCCN1CCC(C)CC1)Cc1ccco1	n	-2.52	0.0655
NC(=O)c1ccccc1NC(=O)CCc1ccccc1	x	x	n
O=[N+]([O-])c1cccc(/C=C/c2ccccn2)c1	n	x	x
Cc1occc1C(=O)NC1CCCCCC1	x	3.1	n
COC(=O)CCC(=O)Nc1ccc(Cl)c(Cl)c1	x	n	x
CCOc1cccc(/C=C2\NC(=S)N(c3ccccc3)C2=O)c1O	n	x	0.058
O=C(CC(c1ccccc1)c1ccccc1)Nc1ccncc1	n	x	n
COc1ccc(/C=N/n2cnc3c([nH]c4ccccc43)c2=O)cc1COc1ccccn1	n	n	x

Source: PubChem BioAssay
